Laboratory results: ChEMBL document CHEMBL1671686, “Carbapenem-resistant KPC-2-producing Escherichia coli in a Tel Aviv Medical Center, 2005 to 2008” (2010)
In brackets after ≈: the same amount, converted by molar mass.

How the values were obtained:
Format in all cases: functional
[1] = system: Escherichia coli; assay: Antimicrobial activity against Escherichia coli isolate 547T expressing beta-lactamase KPC2 and PFGE cluster 4 isolated from blood of patient by Etest
In short: (§1)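 Transformant strains. Plasmids purified from the clinical isolates were electroporated into E. coli DH10B. Transformants were selected on LB agar with 100 μg/ml ampicillin, and colonies were PCR-screened for blaKPC before susceptibility testing.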

[2] = system: Escherichia coli; assay: Antimicrobial activity against Escherichia coli isolate 386T expressing beta-lactamase KPC2, OXA-9 and PFGE cluster 1 isolated from wound of patient by Etest; in short: as §1
[3] = system: Escherichia coli; assay: Antimicrobial activity against Escherichia coli isolate 360 expressing beta-lactamase KPC2, CTX-M-15, OXA-9, TEM and PFGE cluster 1 isolated from urine of patient by Etest; details: isolate 360, Urine
[4] = system: Escherichia coli; assay: Antimicrobial activity against Escherichia coli isolate 543T expressing beta-lactamase KPC2 and PFGE cluster 4 isolated from synovial fluid of patient by Etest; in short: as §1
[5] = system: Escherichia coli; assay: Antimicrobial activity against Escherichia coli isolate 339 expressing beta-lactamase KPC2, TEM and PFGE cluster 5 isolated from peritoneal fluid of patient by Etest
[6] = system: Escherichia coli; assay: Antimicrobial activity against Escherichia coli DH10B by Etest; details: K-12 DH10B
[7] = system: Escherichia coli; assay: Antimicrobial activity against Escherichia coli isolate 543 expressing beta-lactamase KPC2, CTX-M-15, TEM and PFGE cluster 4 isolated from synovial fluid of patient by Etest
[8] = system: Escherichia coli; assay: Antimicrobial activity against Escherichia coli isolate 157T expressing beta-lactamase KPC2 and PFGE cluster 3 isolated from urine of patient by Etest; in short: as §1
[9] = system: Escherichia coli; assay: Antimicrobial activity against Escherichia coli isolate 339T expressing beta-lactamase KPC2 and PFGE cluster 5 isolated from peritoneal fluid of patient by Etest; in short: as §1
[10] = system: Escherichia coli; assay: Antimicrobial activity against Escherichia coli isolate 360T expressing beta-lactamase KPC2, OXA-9 and PFGE cluster 1 isolated from urine of patient by Etest; in short: as §1
[11] = system: Escherichia coli; assay: Antimicrobial activity against Escherichia coli isolate 329 expressing beta-lactamase KPC2, CTX-M-2, TEM and PFGE cluster 2 isolated from blood of patient by Etest
[12] = system: Escherichia coli; assay: Antimicrobial activity against Escherichia coli isolate 544 expressing beta-lactamase KPC2, TEM and PFGE cluster 4 isolated from abscess of patient by Etest
[13] = system: Escherichia coli; assay: Antimicrobial activity against Escherichia coli isolate 386 expressing beta-lactamase KPC2, CTX-M-15, OXA-9, TEM and PFGE cluster 1 isolated from wound of patient by Etest
[14] = system: Escherichia coli; assay: Antimicrobial activity against Escherichia coli isolate 329T expressing beta-lactamase KPC2 and PFGE cluster 2 isolated from blood of patient by Etest; in short: as §1
[15] = system: Escherichia coli; assay: Antimicrobial activity against Escherichia coli isolate 547 expressing beta-lactamase KPC2, TEM and PFGE cluster 4 isolated from blood of patient by Etest
[16] = system: Escherichia coli; assay: Antimicrobial activity against Escherichia coli isolate 1679 expressing beta-lactamase KPC2, SHV-12, TEM and PFGE cluster 6 isolated from peritoneal fluid of patient by Etest
[17] = system: Escherichia coli; assay: Antimicrobial activity against Escherichia coli isolate 540 expressing beta-lactamase KPC2, TEM and PFGE cluster 4 isolated from synovial fluid of patient by Etest
[18] = system: Escherichia coli; assay: Antimicrobial activity against Escherichia coli isolate 157 expressing beta-lactamase KPC2, CTX-M-15, TEM and PFGE cluster 3 isolated from urine of patient by Etest; details: isolate 157, Urine
[19] = system: Escherichia coli; assay: Antimicrobial activity against Escherichia coli isolate 1679T expressing beta-lactamase KPC2, TEM and PFGE cluster 6 isolated from peritoneal fluid of patient by Etest; in short: as §1

Work on CN(C)c1cc(NC(=O)CNC(C)(C)C)c(O)c2c1C[C@H]1C[C@H]3[C@H](N(C)C)C(O)=C(C(N)=O)C(=O)[C@@]3(O)C(O)=C1C2=O [TIGECYCLINE] yielded an MIC [1] of 0.125 µg/mL (≈ 0.213 µM), an MIC [2] of 0.19 µg/mL (≈ 0.324 µM) and an MIC [3] of 0.75 µg/mL (≈ 1.28 µM). The MIC [4] was 0.125 µg/mL (≈ 0.213 µM), the MIC [5] was 0.19 µg/mL (≈ 0.324 µM) and the MIC [6] was 0.125 µg/mL (≈ 0.213 µM). It also gave an MIC [7] of 0.19 µg/mL (≈ 0.324 µM), an MIC [8] of 0.19 µg/mL (≈ 0.324 µM) and an MIC [9] of 0.19 µg/mL (≈ 0.324 µM). For the same compound, the MIC [10] was 0.125 µg/mL (≈ 0.213 µM), the MIC [11] was 0.19 µg/mL (≈ 0.324 µM) and the MIC [12] was 0.38 µg/mL (≈ 0.649 µM). For the same compound, the MIC [13] was 0.75 µg/mL (≈ 1.28 µM), the MIC [14] was 0.125 µg/mL (≈ 0.213 µM) and the MIC [15] was 0.125 µg/mL (≈ 0.213 µM). For the same compound, the MIC [16] was 0.125 µg/mL (≈ 0.213 µM), the MIC [17] was 0.19 µg/mL (≈ 0.324 µM) and the MIC [18] was 0.38 µg/mL (≈ 0.649 µM). For the same compound, the MIC [19] was 0.38 µg/mL (≈ 0.649 µM).
